Most compounds without a hit are left out; they make up all but 11% or so of the library.
S1P1 ag-PAM: S1P1 agonists and agonism potentiators, primary screen, cell-based, primary and confirmation screens, CRE-bla reporter. S1P1 CRE-bla cells, forskolin, beta-lactamase FRET, potentiator mode; S1P1 agonist co-added at EC20, 2 nM; 100% = saturating reference agonist, 0% = basal. activation, % at 9.5 µM. actives 0.57% (n = 56,000);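 active = activation above a cutoff set at the mean activation of all tested compounds plus 3 SD, cut at about 54% in these data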;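 note: forskolin at 4 µM as EC80 and the EC20 agonist is SEW2871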
M1 antag: antagonists of rat M1 muscarinic receptor | Muscarinic acetylcholine receptor M1 (Rattus norvegicus), P08482 | B-score at 10 µM | actives 3.4% (n = 64,000) | CHO-M1 cells, Fluo-4 calcium, ACh EC80 antagonist mode; hits give low values | AID 628, 2007;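 active = calcium fluorescence response, raw or row-and-column corrected B-score, differing from the plate sample mean either way at a set confidence level, mostly lower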
TNAP act DEA: human TNAP enzyme activators, primary screen, biochemical, luminescent, intermediate phosphate acceptor level. purified TNAP, CDP-star luminescence, 100 mM DEA, 30 min; hits give high values; scale: 0 levamisole-inhibited, 1 vehicle-only enzyme. Alkaline phosphatase, tissue-nonspecific isozyme (Homo sapiens), P05186. 64,000 tested, under 10 active. activation factor at 20 µM;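 active = activation factor of at least 2 at 20 µM, relative to controls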
Target sequence (P05186 whole entry, looked up): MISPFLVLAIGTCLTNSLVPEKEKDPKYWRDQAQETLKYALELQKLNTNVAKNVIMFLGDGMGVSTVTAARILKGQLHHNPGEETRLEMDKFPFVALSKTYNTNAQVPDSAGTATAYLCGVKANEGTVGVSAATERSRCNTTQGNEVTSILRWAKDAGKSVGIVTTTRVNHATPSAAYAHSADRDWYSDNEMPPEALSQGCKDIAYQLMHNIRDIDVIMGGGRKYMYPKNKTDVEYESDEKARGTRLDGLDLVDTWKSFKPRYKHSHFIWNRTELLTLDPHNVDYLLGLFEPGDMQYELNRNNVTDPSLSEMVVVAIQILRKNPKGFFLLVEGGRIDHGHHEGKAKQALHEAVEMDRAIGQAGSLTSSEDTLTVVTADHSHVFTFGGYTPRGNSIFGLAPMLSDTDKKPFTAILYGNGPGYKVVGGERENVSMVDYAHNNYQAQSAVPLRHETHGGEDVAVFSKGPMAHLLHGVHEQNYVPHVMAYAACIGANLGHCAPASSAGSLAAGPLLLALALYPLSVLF
S1P3 agonist: human S1P3 receptor agonists, primary screen, cell-based, primary and confirmation, NFAT-BLA reporter | Sphingosine 1-phosphate receptor 3 (Homo sapiens), Q99500 | S1P3 NFAT-BLA reporter cells, agonism, FRET ratio; relative to 1 µM S1P, basal subtracted | activation, % at 4.5 µM | actives 0.1% (n = 60,000) | AID 373, 2006;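 active = activation above the screen-wide mean plus 3 SD, cut at about 4.5% in these data, passing the limit was not always enough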
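Measure – % activation relative to 1 µM S1P (100%), per plate · System – stable CHO line with human S1P3, Gα16, NFAT-BLA reporter · Timing – cells plated overnight, compound 4 h 37 °C, substrate 2 h RT · Technique – fluorescent BLA substrate, ex 405 nm, em 460/535 nm ratio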
D1 allo mod: D1 CRE-luciferase signal change, two-sided – cell-based, HEK293 D1, dopamine EC30, D1 allosteric modulator project, primary screen. D(1A) dopamine receptor (Homo sapiens), P21728. dopamine EC30 potentiation; actives deviate in either direction. B-score at 10 µM. actives 5.9% (n = 58,000). AID 641, 2007;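 active = luminescence count or its row- and column-corrected plate score outside the 99.7% band of the plate's sample wells, on either side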
M1 agonist: M1 muscarinic receptor agonists, primary screen, CHO-M1 cells, Fluo-4 calcium, agonist mode | Muscarinic acetylcholine receptor M1 | Fluo-4 calcium fluorescence; hits give high values | B-score at 10 µM | actives 3% (n = 64,000) | AID 626, 2007;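 active = fluorescence rise, raw or as B-score row- and column-corrected plate score, outside the 99.7% band of its plate's samples, either direction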
Numbers stand for hits; . = inactive; / = no result shown.

SMILES | S1P1 ag-PAM | M1 antag | TNAP act DEA | S1P3 agonist | D1 allo mod | M1 agonist
CCC(=O)Nc1c(C#N)c2nc3ccccc3nc2n1-c1ccccc1C | . | . | . | . | . | .
CCOC(=O)COc1ccc(C(=O)NC2CCCCC2)cc1 | / | . | . | . | -5.6 | .
Cn1c(=O)c2c3c(sc2n2c(SCC(=O)c4ccc(Cl)cc4)nnc12)COC(C)(C)C3 | . | . | . | . | . | .
Cc1ccc(NC(=O)C2C3C=CC4(CN(Cc5cccnc5)C(=O)C24)O3)cc1 (stereo not given) | . | . | . | . | . | .
COC(=O)C1=C(C)N=c2s/c(=C/c3ccoc3)c(=O)n2C1c1ccccc1 (stereo not given) | / | . | . | / | -3.57 | .
CCOC(=O)C(C(=O)OCC)c1cc(Br)c2noc3c2c1C(=O)c1ccccc1-3 | / | . | . | / | . | 788
COC(=O)c1cc(Br)c(=O)n(-c2ccc(C(C)=O)cc2)c1 | . | . | . | . | . | .
CSCC[C@H](NC(=O)OC(C)(C)C)c1nnc(SCC(N)=O)o1 | . | . | . | . | -2.2 | .
Cc1ccc(-c2cc(-c3ccc(Cl)cc3)c(C#N)c(N)n2)o1 | . | . | . | 5.9 | . | .
COc1cccc(-c2csc(NC(C)=O)n2)c1 | . | . | . | . | . | .
N#Cc1nc(-c2cccs2)oc1NCCCN1CCOCC1 | . | . | . | . | . | .
O=C(NCC(F)(F)F)Nc1ncccn1 | . | . | . | . | / | .
COc1ccc2c(c1)CCc1c(C(=O)N3CC4(C)CC3CC(C)(C)C4)noc1-2 (stereo not given) | . | . | . | . | . | 27
CCCCCCn1c(N2CCC(C)CC2)nc2c1c(=O)[nH]c(=O)n2C | . | . | . | . | 17.9 | .
CCN1CCN(c2ncnc3sc(C(=O)Nc4ccccc4F)c(C)c23)CC1 | . | . | . | . | / | .
c1ccc(C(Cc2nc(-c3cccnc3)no2)c2ccccc2)cc1 | 85 | . | . | 20 | / | .
CC(C)(C)c1cc(CN2CCN(CCO)CC2)cc(C(C)(C)C)c1O | . | . | . | . | . | .
CCC(C(=O)Nc1nnc(-c2ccco2)s1)c1ccccc1 (stereo not given) | . | . | . | . | . | .
CC1CCCC(C)N1C(=O)CSc1nnnn1Cc1ccccc1 (stereo not given) | . | . | . | . | 6.1 | .
Cc1nnc(SCCn2c(N3CCCC(C)C3)nc3c2c(=O)n(C)c(=O)n3C)s1 (stereo not given) | . | . | . | . | . | .
O=C(CSc1nc2ccccc2c(=O)n1Cc1ccco1)NCc1ccccc1 | . | . | . | . | / | .
Cc1cc(C(=O)CN2C(=O)C3CC=CCC3C2=O)c(C)n1-c1ccccc1 (stereo not given) | . | . | . | . | -3.6 | .
Cc1nn2c(=O)cc(CSc3nc4ccccc4[nH]3)nc2s1 | . | . | . | . | . | .
Cc1c(C)n(Cc2ccccc2)c2ncnc(N)c12 | . | . | . | . | -2.84 | .
Cc1c(C(=O)N2CCN(c3ccc(C(F)(F)F)cn3)CC2)oc2ccccc12 | . | . | . | . | . | .
SMILES | S1P1 ag-PAM | M1 antag | TNAP act DEA | S1P3 agonist | D1 allo mod | M1 agonist
O=C(CN1C(=O)C2CC=CCC2C1=O)Nc1ccc(S(=O)(=O)NC2=NCCCCC2)cc1 (stereo not given) | . | . | . | . | . | .
CCOC(=O)c1[nH]c(C)c(C(=O)Nc2ccc3c(c2)OCCO3)c1C | . | . | . | . | / | .
O=c1c2ccccc2nnn1CSc1nnc2sc3ccccc3n12 | . | . | . | . | -7.8 | .
O=C(CN1C(=O)NC2(CCCCCC2)C1=O)c1ccc2c(c1)OCCO2 | . | . | . | . | . | .
CCCn1c(=O)c2ccccc2n2c(SCC(=O)c3ccccc3)nnc12 | . | 2.51 | . | . | . | .
O=C(Nc1nncs1)C1c2ccccc2Oc2ccccc21 | / | . | . | / | . | .
Cc1cc(C)c(NC(=O)c2cc3c(nc4sccn43)s2)c(C)c1 | . | . | . | . | . | .
COC(=O)c1c(NC(C)=O)sc2c1CCCC2 | . | . | . | . | 5.5 | .
Clc1cccc(-c2nc(-c3ccccn3)no2)c1 | / | . | . | / | -6.9 | .
Cc1ccc(Cn2nnc3c(=O)[nH]c(C4CCN(C(=O)Cc5cccs5)CC4)nc32)cc1 | . | . | . | . | . | .
CCCCN(CC)S(=O)(=O)N1CCC(C(=O)NCc2ccc(F)cc2)CC1 | . | . | . | . | . | .
O=C(CCCCCN1C(=O)CCC1=O)NCc1ccccc1 | . | 2.1 | . | . | . | .
Cc1csc(SCC(=O)c2cc(C)n(Cc3cccs3)c2C)n1 | 86 | . | . | . | -5.2 | .
O=C(Cc1c[nH]c2ccccc12)NCc1ccc2c(c1)OCO2 | . | . | . | . | . | .
O=C(OCCN(C1=NS(=O)(=O)c2ccccc21)c1ccc(Cl)cc1)c1ccco1 | / | . | . | . | / | .
O=C(O)C1Nc2c(C(=O)N3CCOCC3)cccc2C2C=CCC12 (stereo not given) | . | 1.8 | . | . | . | .
CCOC(=O)c1cnn(-c2nc(C)cc(C)n2)c1N | . | . | . | . | / | .
CCOC(=O)c1c(C)[nH]c(C(=O)C(C)OC(=O)c2cccc(OCc3c(C)noc3C)c2)c1C (stereo not given) | 101 | . | . | . | . | .
O=C(CSc1ncccn1)Nc1ccccc1 | . | 1.9 | . | . | / | .
CCOC(=O)c1cnc(-n2nc(C)cc2C)nc1NC1CCCCC1 | 109.6 | . | . | . | . | .
Cn1c(=O)c2c3c(sc2n2c(SCC(=O)c4ccccc4)nnc12)COC(C)(C)C3 | . | -2.89 | . | . | / | .
Cc1cc(NC(=O)c2ccccc2)sc1C | . | . | . | . | -2.9 | .
CCOC(=O)CN1C(=O)NC(C)(c2ccc(OC(F)F)cc2)C1=O (stereo not given) | . | . | . | . | . | .
COC(=O)c1ccccc1NC(=O)CN(c1ccccc1)S(=O)(=O)N(C)C | . | 1.9 | / | . | . | .
Cc1cc(/C=N/n2cnnc2)c(C)n1-c1ccc(OCc2ccccc2F)cc1 | 142 | . | . | . | . | .
C=CCC(CC=C)(C(=O)O)c1ccccc1 | . | . | . | . | . | .
Cn1cc(SCC(=O)N2CCN(c3ccccc3)CC2)c2ccccc21 | . | . | . | . | . | .
O=C(Oc1cccc2ccccc12)c1ccco1 | . | . | . | . | . | .
